In the array DNA melting data of Ke et al. (doi:10.1101/2024.01.08.574731):

What was measured:
[1] = folding enthalpy; higher = less favourable; fluorescence melt of hairpins on a sequencing array, two-state fit; settings: sodium 0.088 M
Method in brief: (§1)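 On a sequenced MiSeq flow cell, library hairpins with annealed Cy3 and quencher oligos were imaged for Cy3 fluorescence in 2.5 °C steps up to 60 °C, in 50 mM Na-HEPES pH 8.0, 25 mM NaCl. Normalisation used pre-quench Cy3 and control constructs. Bootstrapped two-state fits gave melting temperature and folding enthalpy, combined by inverse variance across four replicates and with fitted temperatures raised by 9.35 °C to match UV melts.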

[2] = melting temperature; fluorescence melt of hairpins on a sequencing array, two-state fit, raised by 9.35 °C to match UV melts; settings: sodium 0.088 M
Method in brief: as §1

Sequence | folding enthalpy [1] [kcal/mol] | Tm [2] [°C]
GTCACCGAAAGGTTCGAC ((((((....)))..))) | -14.9 | 30.3
GATCTTCGTTAAGATC ((((((....)))))) | -32.2 | 43
TCGTAGAAATACGA (((((....))))) | -11.6 | 41.3
GGGGTTGGAAACGACCCC (((((.(....).))))) | -49.1 | 57.8
GAGGTGACGAAAGTCCTC (((..(((....)))))) | -17.6 | 34.9
GAGAGTGGAAACACCCTC (((.(((....))).))) | -26.8 | 36
GTGGCCGAAAGGCAGCAC ((((((....)))..))) | -14.1 | 46.3
GATCTCAAAGAGATC ((((((...)))))) | -37.6 | 55.2
GCGTGTGCGAAAGCACGC (((..(((....)))))) | -9.9 | 57.5
GAGCTCGCGAAAGCGCTC (((..(((....)))))) | -14.2 | 41.8
GATCCCCTAAGGGATC ((((((....)))))) | -39.1 | 63.2
GCTAGGCGAAAGCCTTGC ((.((((....)))).)) | -21.1 | 61.8
GGTTCGCGAAAGCGTACC (((.(((....))).))) | -26 | 56
GATCCAGCGATGGATC ((((((....)))))) | -42.4 | 55.6
GTTGCTGAAAAGCAAC ((((((....)))))) | -32.8 | 66
GACCACACGAAAGTGGTC (((..(((....)))))) | -30.9 | 57
GTTCCGGGAAACTGGAGC (.(((.(....).))).) | -21.2 | 36.1
GATCAAGGTATTGATC ((((((....)))))) | -35.2 | 48.7
GCTAACGAAAGTTCAGC ((((((....))).))) | -21.8 | 39
GTGCCCGGAAACGGGTGC (..((((....))))..) | -21.9 | 53.9
GTTTTGGGAAACTAAGAC ((.((.(....).)).)) | -9.09 | 29
GTCAGTGGAAACACTAAC ((.((((....)))).)) | -17.4 | 30.9
GGGTGGGGAAACCTACCC ((((.((....)).)))) | -41.4 | 54.5
GATCAAAATATTGATC ((((((....)))))) | -26.6 | 38.6

Sequence | folding enthalpy [1] [kcal/mol] | Tm [2] [°C]
GGAGGTTCGAAAGAATCC (((..(((....)))))) | -14.4 | 28.9
ATTACGAAAGTAAT (((((....))))) | -17.5 | 44.4
GATCTCAACAGAGATC ((((((....)))))) | -44.3 | 54.9
GTATACGAAAGTACATAC ((((((....)))..))) | -10.6 | 21.3
GTGGGGCGAAAGCCTCAC (((.(((....))).))) | -30.2 | 67.6
GATCACACCGGTGATC ((((((....)))))) | -39.3 | 57.3
GGGTCACGAAAGTGCCCC (((.(((....))).))) | -27.4 | 63
GATCAAAGCATTGATC ((((((....)))))) | -36.8 | 43.7
GATCCTTGGTAGGATC ((((((....)))))) | -31.6 | 51.1
GTAATGGCGAAAGCCTAC (((..(((....)))))) | -7.82 | 31.3
GATCACCCGCGTGATC ((((((....)))))) | -48.3 | 54.5
GGAAGCGGAAACGTTTCC ((((.((....)).)))) | -39.7 | 49.8
GATCGCACTCGCGATC ((((((....)))))) | -34.7 | 68.4
CGCGGAACGTCCGCG ((((((...)))))) | -39.5 | 60.5
GATCGCGAAAGCGCATC ((((((....))).))) | -15.3 | 51.4
GTTCTGGGAAACCAGAAC (((((((....))))))) | -42.9 | 60.5
GGCTTACGAAAGTATGCC (((.(((....))).))) | -45.2 | 56.8
GCGTAGCGAAAGCTCGC (((.(((....)))))) | -16.4 | 63.3
CATTCGAAAGAATG (((((....))))) | -23.2 | 49.7
GGATGCCCGAAAGGGTCC (((..(((....)))))) | -11 | 33.2
GCAGACGGAAACACCTGC ((((..(....)..)))) | -18.1 | 28.6
GATCAAATACTTGATC ((((((....)))))) | -33.2 | 39.9
GGGTACGAAAGTATGCCC ((((((....)))..))) | -16 | 37.3
GTGCTCCGAAAGGAACAC (((.(((....))).))) | -46.5 | 52.2

Sequence | folding enthalpy [1] [kcal/mol] | Tm [2] [°C]
AAACGGAAACGTTT (((((....))))) | -21.3 | 45.1
GGCCAACGAAAGTTGCC (((.(((....)))))) | -20 | 54.3
GCACTCGAAAGAGCCTGC ((((((....)))..))) | -12.9 | 27.8
GAGTACCCGAAAGGGCTC (((..(((....)))))) | -15.3 | 32.4
AATTCGAAAGAATT (((((....))))) | -14.3 | 43.3
GTGGTAGGAAACTATCGC (.(.(((....))).).) | -18.1 | 31.1
GAGTGCGGAAACGCGCTC (((.(((....))).))) | -31.7 | 66.1
GCCTTCGAAAGAAGTGGC ((((((....)))..))) | -22 | 44.5
GAGTCCGAAAGGATCCTC ((((((....)))..))) | -12.1 | 34.1
GTGGTTGGAAACAGCCAC ((((.((....)).)))) | -44.1 | 52.4
GATCACGAAAGTGAGATC ((((((....)))..))) | -17 | 48.5
GCAGTGGGAAACCATTGC (((.(((....))).))) | -25.6 | 50.1
GATCGTGAGGACGATC ((((((....)))))) | -34.1 | 53.5
CGGGCGGAAACGCACCG ((((((....))).))) | -16.9 | 60.4
GCACCACGAAAGTGTTGC (((.(((....))).))) | -35.9 | 52.6
GCGGGCGCCGC ((((...)))) | -9.79 | 60.6
GATCCTGGGAAGGATC ((((((....)))))) | -42.3 | 59.7
GGGGCAGCGAAAGCTCCC (((..(((....)))))) | -16.7 | 56
GGAAGCCGAAAGGCTCC (((.(((....)))))) | -15.7 | 56
GTCATCGAAAGATAAGAC ((((((....)))..))) | -21 | 31.6
GATCTTCACTAAGATC ((((((....)))))) | -29.7 | 43.9
AGTTTGAAAAAACT (((((....))))) | -12.1 | 33
GGGCTAGGAAACTGGCTC (.((.((....)).)).) | -20.4 | 40.9
GATCCACGAATGGATC ((((((....)))))) | -34.4 | 48.1

Sequence | folding enthalpy [1] [kcal/mol] | Tm [2] [°C]
CCCTTGAAAAAGGG (((((....))))) | -16.9 | 47.2
GGAGGAGCGAAAGCTTCC (((..(((....)))))) | -13.4 | 38.6
GTTGATGGAAACATCAGC (.(((((....))))).) | -25 | 46.5
GGTTAGGAAACTAACC ((((((....)))))) | -35.6 | 52.3
GTAGCGCGAAAGCGTTAC (((.(((....))).))) | -23.1 | 58.3
GATCTGCAAGCAGATC ((((((....)))))) | -40.2 | 57.6
GGCAACGAAAGTTCCGCC ((((((....)))..))) | -21.4 | 48.4
GATCAGCGTTCTGATC ((((((....)))))) | -37.3 | 49.8
GGTCCCGAAAGGGTAACC ((((((....)))..))) | -18 | 42.2
GCTTTCGGAAACGGAAGC ((((.((....)).)))) | -39.8 | 53.2
GGCGGTCGAAAGACGGCC (((.(((....))).))) | -34.5 | 68.2
GATCTCCTGGAGATC ((((((...)))))) | -37.3 | 53.2
GAAGCCGAAAGGCATTC ((((((....))).))) | -11.1 | 40.6
GGGATCGAAAGATCACCC ((((((....)))..))) | -13.4 | 51.1
GCGTGTTGACGC ((((....)))) | -23.9 | 55
GATCGAATTGTCGATC ((((((....)))))) | -41.9 | 50
GCGATAGGAAACCATCGC (((((.(....).))))) | -34.5 | 50.1
GACTACGAAAGTAGCGTC ((((((....)))..))) | -12.7 | 43.8
GAGTACGAAAGTAATCTC ((((((....)))..))) | -27.2 | 42.5
GTCGTCGAAAGACATGAC ((((((....)))..))) | -17.4 | 38.5
GCATCAGCGAAAGCTTGC (((..(((....)))))) | -13.2 | 41.3
